Among the data in ChEMBL document CHEMBL2375276, “Antibacterial oxazolidinone analogues having a N-hydroxyacetyl-substituted seven-membered [1,2,5]triazepane or [1,2,5]oxadiazepane C-ring unit” (Eur J Med Chem, 2013) are ED50, Ratio and MIC values, retold here.

In brackets after ≈: the same amount, converted by molar mass.

One experiment concerns Staphylococcus aureus. Nature of the experiment: Antibacterial activity against methicillin-resistant Staphylococcus aureus SR3637 infected in JCL/ICR mouse systemic infection model assessed as mortality administered as iv measured over 7 days. The class given is functional. The settings on record: 168 h. A digest of the protocol:
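Five-week-old male JCL/ICR mice (20–25 g), five per group. Infected intraperitoneally with 0.5 or 1.0 mL bacterial suspension (about 100× LD50). Intravenous dosing 1 h post-infection. Mortality followed 7 days; ED50 with 95% confidence limits by logit method.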
One may read the ED50 as the midpoint of the dose-response relation. With `O=C(CO)N1CCN(c2ccc(N3C[C@H](Cn4ccnn4)OC3=O)cc2F)CCN1`, the 50% effective dose (ED50) is 0.77 mg/kg.

A further experiment has as its system Haemophilus influenzae. The experiment is described as follows: Ratio of eperezolid MIC to compound MIC for Haemophilus influenzae SR27914 clinical isolate. The class given is functional.
Conditions: not given
For the compound `COC(=S)NC[C@H]1CN(c2cc(F)c(N3CCON(C(=O)CO)CC3)c(F)c2)C(=O)O1`, the Ratio turned out to be 4.

A further experiment relates to Streptococcus pneumoniae. The experiment is described as follows: Ratio of eperezolid MIC to compound MIC for Streptococcus pneumoniae SR26207 clinical isolate. It counts as functional.
Conditions: not given
As to `COC(=S)NC[C@H]1CN(c2cc(F)c(N3CCON(C(=O)CO)CC3)c(F)c2)C(=O)O1`, the Ratio is listed as 4.

For another experiment, the system named is Moraxella catarrhalis. The experiment is described as follows: Ratio of eperezolid MIC to compound MIC for Moraxella catarrhalis SR26840 clinical isolate. The class given is functional.
Conditions: not given
Take `COC(=S)NC[C@H]1CN(c2cc(F)c(N3CCON(C(=O)CO)CC3)c(F)c2)C(=O)O1`: the Ratio is reported as 4.

In a further experiment the test system is Enterococcus faecium. Nature of the experiment: Ratio of eperezolid MIC to compound MIC for Enterococcus faecium SR7940 clinical isolate. It counts as functional.
Conditions: not given
In the case of `COC(=S)NC[C@H]1CN(c2cc(F)c(N3CCON(C(=O)CO)CC3)c(F)c2)C(=O)O1`, the Ratio is on record as 4.

The test system of a further experiment is Enterococcus faecalis. Nature of the experiment: Ratio of eperezolid MIC to compound MIC for Enterococcus faecalis SR1004 clinical isolate. It counts as functional.
Conditions: not given
`COC(=S)NC[C@H]1CN(c2cc(F)c(N3CCON(C(=O)CO)CC3)c(F)c2)C(=O)O1`: the Ratio was determined as 4.

The subject of another experiment is Staphylococcus aureus. Nature of the experiment: Ratio of eperezolid MIC to compound MIC for Staphylococcus aureus Smith. The class given is functional.
Conditions: not given
As for `COC(=S)NC[C@H]1CN(c2cc(F)c(N3CCON(C(=O)CO)CC3)c(F)c2)C(=O)O1`, the Ratio came out at 4.

A further experiment concerns Staphylococcus aureus. The experiment is described as follows: Ratio of eperezolid MIC to compound MIC for Staphylococcus aureus SR20549 clinical isolate. It counts as functional.
Conditions: not given
As for `COC(=S)NC[C@H]1CN(c2cc(F)c(N3CCON(C(=O)CO)CC3)c(F)c2)C(=O)O1`, the Ratio amounted to 4.

In another experiment the test system is Moraxella catarrhalis. Nature of the experiment: Ratio of linezolid MIC to compound MIC for Moraxella catarrhalis SR26840 clinical isolate. The class given is functional.
Conditions: not given
As to `COC(=S)NC[C@H]1CN(c2cc(F)c(N3CCON(C(=O)CO)CC3)c(F)c2)C(=O)O1`, the Ratio is on record as 4.

The test system of the next experiment is Streptococcus pneumoniae. The experiment is described as follows: Ratio of linezolid MIC to compound MIC for Streptococcus pneumoniae SR26207 clinical isolate. It counts as functional.
Conditions: not given
For the compound `COC(=S)NC[C@H]1CN(c2cc(F)c(N3CCON(C(=O)CO)CC3)c(F)c2)C(=O)O1`, the Ratio is reported as 4.

The next experiment deals with Haemophilus influenzae. The experiment is described as follows: Ratio of linezolid MIC to compound MIC for Haemophilus influenzae SR27914 clinical isolate. It counts as functional.
Conditions: not given
With `COC(=S)NC[C@H]1CN(c2cc(F)c(N3CCON(C(=O)CO)CC3)c(F)c2)C(=O)O1`, the Ratio came out at 4.

Another experiment has as its system Enterococcus faecium. The experiment is described as follows: Ratio of linezolid MIC to compound MIC for Enterococcus faecium SR7940 clinical isolate.
Conditions: not given
The class given is functional.
Turning to `COC(=S)NC[C@H]1CN(c2cc(F)c(N3CCON(C(=O)CO)CC3)c(F)c2)C(=O)O1`, the Ratio was determined as 4.

For another experiment, the system named is Enterococcus faecalis. Nature of the experiment: Ratio of linezolid MIC to compound MIC for Enterococcus faecalis SR1004 clinical isolate. It counts as functional.
Conditions: not given
Turning to `COC(=S)NC[C@H]1CN(c2cc(F)c(N3CCON(C(=O)CO)CC3)c(F)c2)C(=O)O1`, the Ratio is reported as 4.

A further experiment concerns Staphylococcus aureus. Nature of the experiment: Ratio of linezolid MIC to compound MIC for Staphylococcus aureus Smith. The class given is functional.
Conditions: not given
`COC(=S)NC[C@H]1CN(c2cc(F)c(N3CCON(C(=O)CO)CC3)c(F)c2)C(=O)O1`: the Ratio is reported as 4.

The test system of a further experiment is Staphylococcus aureus. The experiment is described as follows: Ratio of linezolid MIC to compound MIC for Staphylococcus aureus SR20549 clinical isolate. The class given is functional.
Conditions: not given
Take `COC(=S)NC[C@H]1CN(c2cc(F)c(N3CCON(C(=O)CO)CC3)c(F)c2)C(=O)O1`: the Ratio was 4.

The test system of the next experiment is Haemophilus influenzae. Nature of the experiment: Antibacterial activity against Haemophilus influenzae SR27914 clinical isolate assessed as growth inhibition by CLSI broth microdilution method. It counts as functional.
Conditions: not given
In short, it runs like this: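 MIC by CLSI broth microdilution using Haemophilus test medium.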
(In general: Broth dilution looks for growth in wells or tubes with falling amounts of substance.)
For the compound `O=C(CO)N1CCN(c2ccc(N3C[C@H](CNc4ccon4)OC3=O)cc2F)CCN1`, the MIC is 32 µg/mL (≈ 73.7 µM).

As to `O=C(CO)N1CCN(c2c(F)cc(N3C[C@H](Cn4ccnn4)OC3=O)cc2F)CCO1`, the MIC was found to be 16 µg/mL (≈ 36.5 µM).

Consider `COC(=S)NC[C@H]1CN(c2cc(F)c(N3CCON(C(=O)CO)CC3)c(F)c2)C(=O)O1`, for which the MIC turned out to be 4 µg/mL (≈ 8.69 µM).

As for `O=C(CO)N1CCN(c2ccc(N3C[C@H](Cn4ccnn4)OC3=O)cc2F)CCN1`, the MIC was found to be 16 µg/mL (≈ 38.1 µM).

A further experiment has as its system Streptococcus pneumoniae. Nature of the experiment: Antibacterial activity against Streptococcus pneumoniae SR26207 clinical isolate assessed as growth inhibition by CLSI broth microdilution method.
Conditions: not given
It counts as functional. A digest of the protocol:
(§1)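 MIC by CLSI broth microdilution in cation-adjusted Mueller-Hinton broth; S. pneumoniae medium supplemented with 5% lysed horse blood.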
Turning to `O=C(CO)N1CCN(c2ccc(N3C[C@H](CNc4ccon4)OC3=O)cc2F)CCN1`, the MIC was 0.5 µg/mL (≈ 1.15 µM).

On to `O=C(CO)N1CCN(c2c(F)cc(N3C[C@H](Cn4ccnn4)OC3=O)cc2F)CCO1`, for which the MIC came out at 1 µg/mL (≈ 2.28 µM).

Turning to `COC(=S)NC[C@H]1CN(c2cc(F)c(N3CCON(C(=O)CO)CC3)c(F)c2)C(=O)O1`, the MIC turned out to be 0.125 µg/mL (≈ 0.271 µM).

Consider `O=C(CO)N1CCN(c2ccc(N3C[C@H](Cn4ccnn4)OC3=O)cc2F)CCN1`, for which the MIC came to 1 µg/mL (≈ 2.38 µM).

The subject of a further experiment is Moraxella catarrhalis. The experiment is described as follows: Antibacterial activity against Moraxella catarrhalis SR26840 clinical isolate assessed as growth inhibition by CLSI broth microdilution method. The class given is functional.
Conditions: not given
A digest of the protocol: as §1
As for `O=C(CO)N1CCN(c2ccc(N3C[C@H](CNc4ccon4)OC3=O)cc2F)CCN1`, the MIC came out at 16 µg/mL (≈ 36.8 µM).

With `O=C(CO)N1CCN(c2c(F)cc(N3C[C@H](Cn4ccnn4)OC3=O)cc2F)CCO1`, the MIC is 8 µg/mL (≈ 18.2 µM).

With `COC(=S)NC[C@H]1CN(c2cc(F)c(N3CCON(C(=O)CO)CC3)c(F)c2)C(=O)O1`, the MIC is 1 µg/mL (≈ 2.17 µM).

Regarding `O=C(CO)N1CCN(c2ccc(N3C[C@H](Cn4ccnn4)OC3=O)cc2F)CCN1`, the MIC was 8 µg/mL (≈ 19.1 µM).

The subject of another experiment is Enterococcus faecium. The experiment is described as follows: Antibacterial activity against Enterococcus faecium SR7940 clinical isolate assessed as growth inhibition by CLSI broth microdilution method. It counts as functional.
Conditions: not given
In short, it runs like this: as §1
For the compound `O=C(CO)N1CCN(c2ccc(N3C[C@H](CNc4ccon4)OC3=O)cc2F)CCN1`, the MIC turned out to be 2 µg/mL (≈ 4.6 µM).

As for `O=C(CO)N1CCN(c2c(F)cc(N3C[C@H](Cn4ccnn4)OC3=O)cc2F)CCO1`, the MIC worked out at 2 µg/mL (≈ 4.56 µM).

Take `COC(=S)NC[C@H]1CN(c2cc(F)c(N3CCON(C(=O)CO)CC3)c(F)c2)C(=O)O1`: the MIC was found to be 0.25 µg/mL (≈ 0.543 µM).

Regarding `O=C(CO)N1CCN(c2ccc(N3C[C@H](Cn4ccnn4)OC3=O)cc2F)CCN1`, the MIC was found to be 4 µg/mL (≈ 9.54 µM).

The test system of the next experiment is Enterococcus faecalis. The experiment is described as follows: Antibacterial activity against Enterococcus faecalis SR1004 clinical isolate assessed as growth inhibition by CLSI broth microdilution method. It counts as functional.
Conditions: not given
In short, it runs like this:
as §1
`O=C(CO)N1CCN(c2ccc(N3C[C@H](CNc4ccon4)OC3=O)cc2F)CCN1`: the MIC worked out at 2 µg/mL (≈ 4.6 µM).

Consider `O=C(CO)N1CCN(c2c(F)cc(N3C[C@H](Cn4ccnn4)OC3=O)cc2F)CCO1`, for which the MIC came out at 2 µg/mL (≈ 4.56 µM).

Take `COC(=S)NC[C@H]1CN(c2cc(F)c(N3CCON(C(=O)CO)CC3)c(F)c2)C(=O)O1`: the MIC was 0.5 µg/mL (≈ 1.09 µM).

As for `O=C(CO)N1CCN(c2ccc(N3C[C@H](Cn4ccnn4)OC3=O)cc2F)CCN1`, the MIC turned out to be 4 µg/mL (≈ 9.54 µM).

Another experiment deals with Staphylococcus aureus. Nature of the experiment: Antibacterial activity against linezolid-resistant Staphylococcus aureus NRS271 assessed as growth inhibition by CLSI broth microdilution method. The class given is functional.
Conditions: not given
A digest of the protocol:
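MIC by CLSI broth microdilution in cation-adjusted Mueller-Hinton broth. Lowest concentration inhibiting growth taken as MIC.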
For `O=C(CO)N1CCN(c2ccc(N3C[C@H](CNc4ccon4)OC3=O)cc2F)CCN1`, the MIC stood at 64 µg/mL (≈ 147 µM).

On to `O=C(CO)N1CCN(c2c(F)cc(N3C[C@H](Cn4ccnn4)OC3=O)cc2F)CCO1`, for which the MIC came out at 16 µg/mL (≈ 36.5 µM).

For `COC(=S)NC[C@H]1CN(c2cc(F)c(N3CCON(C(=O)CO)CC3)c(F)c2)C(=O)O1`, the MIC was 2 µg/mL (≈ 4.34 µM).

With `O=C(CO)N1CCN(c2ccc(N3C[C@H](Cn4ccnn4)OC3=O)cc2F)CCN1`, the MIC turned out to be 64 µg/mL (≈ 153 µM).

In another experiment the test system is Staphylococcus aureus. Nature of the experiment: Antibacterial activity against Staphylococcus aureus Smith assessed as growth inhibition by CLSI broth microdilution method. It counts as functional.
Conditions: not given
In short, it runs like this:
as §1
Regarding `O=C(CO)N1CCN(c2ccc(N3C[C@H](CNc4ccon4)OC3=O)cc2F)CCN1`, the MIC came to 2 µg/mL (≈ 4.6 µM).

For the compound `O=C(CO)N1CCN(c2c(F)cc(N3C[C@H](Cn4ccnn4)OC3=O)cc2F)CCO1`, the MIC was determined as 2 µg/mL (≈ 4.56 µM).

For `COC(=S)NC[C@H]1CN(c2cc(F)c(N3CCON(C(=O)CO)CC3)c(F)c2)C(=O)O1`, the MIC amounted to 0.25 µg/mL (≈ 0.543 µM).

`O=C(CO)N1CCN(c2ccc(N3C[C@H](Cn4ccnn4)OC3=O)cc2F)CCN1`: the MIC is 4 µg/mL (≈ 9.54 µM).

The subject of a further experiment is Staphylococcus aureus. Nature of the experiment: Antibacterial activity against Staphylococcus aureus SR20549 clinical isolate assessed as growth inhibition by CLSI broth microdilution method. It counts as functional.
Conditions: not given
In short, it runs like this: as §1
With `O=C(CO)N1CCN(c2ccc(N3C[C@H](CNc4ccon4)OC3=O)cc2F)CCN1`, the MIC was determined as 1 µg/mL (≈ 2.3 µM).

Turning to `O=C(CO)N1CCN(c2c(F)cc(N3C[C@H](Cn4ccnn4)OC3=O)cc2F)CCO1`, the MIC came out at 1 µg/mL (≈ 2.28 µM).

Consider `COC(=S)NC[C@H]1CN(c2cc(F)c(N3CCON(C(=O)CO)CC3)c(F)c2)C(=O)O1`, for which the MIC turned out to be 0.25 µg/mL (≈ 0.543 µM).

Take `O=C(CO)N1CCN(c2ccc(N3C[C@H](Cn4ccnn4)OC3=O)cc2F)CCN1`: the MIC came to 2 µg/mL (≈ 4.77 µM).
